This is an account of results in PubChem BioAssay AID1217 (Sanford-Burnham Center for Chemical Genomics, 2008).

Structures are written as SMILES. Screen size: about 190,000 compounds; about 1,300 (0.68%) were called active. The sample as a whole holds a higher share of actives than the screen did. Values without a mark were called inactive.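 Rule for the calls: active = primary screen inhibition at 20 µM above a set limit (cut at about 50% in these data); inactive = the rest.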

The test system of the assay is diaphorase (Clostridium kluyveri). Briefly: diaphorase inhibitors and chemical oxidizers, primary screen, counter-screen for diaphorase-coupled primary assays, biochemical, uHTS, resorufin fluorescence (AID 1217).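 Note: plate controls were DMSO with full reaction for no effect and wells lacking NADH for full effect.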 The conditions noted are these: diaphorase resazurin-to-resorufin fluorescence, NADH, 16 min; at 20 µM; stronger effect = higher value; bacterial (C. kluyveri) enzyme, not human. Summed up:
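Assay system – diaphorase enzyme from Clostridium kluyveri · Amount – diaphorase 0.14 U/mL (working solution) · Times – reaction incubation of 16 min at room temperature · Controls – No-NADH positive control and DMSO neutral control · Signal – resorufin fluorescence 544/590 nm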
(In general: A counterscreen serves to expose hits that act by an unwanted route or on another target.)
For `COc1ccc(CC(NC(C)=O)C(=O)NC2CCN(C(=O)c3ccc(OC)c(OC)c3)CC2)cc1OC` (configuration not stated), the inhibition was 10.9%.

Consider `Cc1cc(OCC(=O)NC2CCN(C)CC2)ccc1[N+](=O)[O-]`, for which the inhibition was 3.6%.

With `Cc1cccc(NC(=O)c2sc3nc4c(c(-c5ccco5)c3c2N)CCC4)c1`, the inhibition is 61.2% (active).

On to `O=C(Cc1ccccc1)NCC1OCCc2ccccc21` (configuration not stated), for which the inhibition was 24.1%.

Consider `CN(C(=O)c1c(Cl)cnn1C)C12CC3CC(CC(C3)C1)C2`, for which the inhibition is 3.9%.

Consider `COc1ccc(CS(=O)/C(Cl)=C(/Cl)C(=O)Nc2ccc(OC)nc2)cc1` (configuration not stated), for which the inhibition is 1%.

For `Cc1ccc(NC(=O)CSc2nnc(CNC(=O)c3ccccc3F)o2)cc1`, the inhibition is -12.4%.

Take `COc1ccc(N(C)S(=O)(=O)c2cccc3nsnc23)cc1`: the inhibition was 3.7%.

Turning to `CN(Cc1cc2cc(F)ccc2[nH]1)Cc1nc(-c2cnccn2)no1`, the inhibition was 15.3%.

`COCCn1nnnc1C(c1cc2ccc(OC)cc2[nH]c1=O)N1CCc2ccccc2C1` (configuration not stated): the inhibition was 52.1% (active).

For `CCN1CCN(C(c2cccnc2)c2cc(Cl)c3cccnc3c2O)CC1` (configuration not stated), the inhibition was 54.7% (active).

Turning to `O=c1[nH]n2c(=O)c3c([nH]c2c1N=Nc1ccccc1)CCC3`, the inhibition is 20.3%.

Regarding `Cc1ccc(-n2[nH]c(C)c(/C=N/NC(=O)c3cccc([N+](=O)[O-])c3)c2=O)cc1C`, the inhibition was 22%.

As for `CCCCCC(=O)Nc1ccc(C(=O)N/N=C/c2ccc([N+](=O)[O-])cc2)cc1`, the inhibition is 4.9%.

`CCC1CCCCN1C(=O)CSc1nc2c(c(=O)n(C)c(=O)n2C)n1C` (configuration not stated): the inhibition is 6.8%.

Regarding `Cc1cccc(OP(=O)(Nc2c(C)n(C)n(-c3ccccc3)c2=O)Oc2cccc(C)c2)c1`, the inhibition was 14.1%.

In the case of `CCn1cc(C(=O)NCc2ccc3c(c2)OCO3)c2cc(OC)c(OC)cc2c1=O`, the inhibition was 59.4% (active).

Turning to `O=C1CCCC2=C1C(c1cccs1)CC(=O)N2c1ccc(F)cc1` (configuration not stated), the inhibition is 6.3%.

For `OCCC1CN(Cc2cccn2-c2nccs2)CCN1CCc1ccccc1` (configuration not stated), the inhibition was 18.5%.

Take `O=c1[nH]c2ccccc2n2c(-c3ccccc3)nnc12`: the inhibition is 66.5% (active).

Take `CCN1C(=O)c2cccc3c(N)ccc1c23`: the inhibition is 57.3% (active).

For `COc1cc(/C=N/n2c(C)n[nH]c2=S)ccc1OCc1ccccc1`, the inhibition is 32%.

With `Cc1coc(C)c1C(=O)CC1(O)C(=O)N(C)c2ccc(Cl)cc21` (configuration not stated), the inhibition is 51.4% (active).

Turning to `O=C(/C=C/c1ccc(F)cc1)NC(=S)NNC(=O)c1cccnc1`, the inhibition is 67.6% (active).

Take `CC1=C/C(=N\S(=O)(=O)c2ccccc2)C(C(C)C)=CC1=O`: the inhibition was 21.7%.

Turning to `Cc1ccc(S(=O)(=O)N(C)C)cc1NC(=O)/C=C/c1cccs1`, the inhibition was 15.5%.

Consider `S=C(Nc1ccc2c(c1)OCO2)N1CCCC1`, for which the inhibition is 3.4%.

Consider `CC1CC1C(=O)OCC(=O)c1c(N)n(C)c(=O)n(C)c1=O` (configuration not stated), for which the inhibition was -19.7%.

In the case of `COCCCNC(=S)NC(=O)c1ccc([N+](=O)[O-])cc1`, the inhibition was 9.4%.

On to `COc1ccc(-c2csc(Nc3ccc(O)cc3)n2)cc1`, for which the inhibition is -2.2%.

As for `Cc1cc(C)nc(-n2nc(C)cc2NC(=O)c2ccc(F)cc2F)n1`, the inhibition was 3.4%.

Turning to `CC(=O)Nc1ccc(S(=O)(=O)NC(C)C(=O)OCC(=O)NC2CCCC2)cc1` (configuration not stated), the inhibition was 6.2%.

As for `CCOC(=O)C1(S(=O)(=O)c2ccccc2)CCN(Cc2ccccc2)CC1`, the inhibition is 16.8%.

For `C/C(=N\Nc1ccc([N+](=O)[O-])cc1)c1ccc(-n2nncc2C(C)(C)C)cc1`, the inhibition is 5%.

With `O=C(CSc1ccc2nnc(-c3ccccc3)n2n1)N1CCCc2ccccc21`, the inhibition is 56.2% (active).

With `CN(CCc1cn[nH]c1)C(=O)CC1C(=O)NCCN1Cc1cccc(Oc2ccccc2)c1` (configuration not stated), the inhibition is 8.5%.

For the compound `NC(=O)c1sc2nc3c(c(-c4ccccc4)c2c1N)CCC3`, the inhibition is 36.8%.

For the compound `CCN(CC)CCN(C(=O)c1cccc([N+](=O)[O-])c1)c1nc2ccc(OC)cc2s1`, the inhibition is 9.6%.

As for `Cc1nc2ccccc2n1CC(=O)N/N=C/c1cccnc1`, the inhibition is 8.6%.

For the compound `O=C(CSc1n[nH]c(-c2cccnc2)n1)Nc1ccnc2ccccc12`, the inhibition is 54% (active).

Take `c1ccc(-c2cc3c(NCC4COc5ccccc5O4)ncnc3s2)cc1` (configuration not stated): the inhibition is 14.4%.

Turning to `Cc1ccc(N(C(=O)Cc2cccs2)C2C=CS(=O)(=O)C2)cc1Cl` (configuration not stated), the inhibition was 12.1%.

Regarding `COc1ccc(N(C(=O)c2ccc(C)cc2)S(=O)(=O)c2cccs2)cc1`, the inhibition was 18.3%.

Regarding `CCN(CC)c1ccc2cc(C(N)=O)/c(=N\NC(=O)c3ccncc3)oc2c1`, the inhibition was 25%.

For `Oc1ccc(/C=N/Nc2ccc(C(F)(F)F)cn2)cc1O`, the inhibition was 53.7% (active).

As to `COc1ccc(N2CCN(c3ccc([N+](=O)[O-])nc3)CC2)cc1`, the inhibition was -1%.

Consider `O=C(Nc1ccccc1-c1ccccc1)c1cccs1`, for which the inhibition was 7.8%.

With `COC(=O)c1ccc(/C=N\n2c(C)nnc2C)cc1`, the inhibition was -6.4%.

`Cc1ccc(NS(=O)(=O)c2ccc(C)c(NC(=O)COc3ccc4ccccc4c3)c2)c(C)c1`: the inhibition is 30.9%.

As to `CCOc1ccc(-c2n[nH]c(=S)n2/N=C/c2cc3c(cc2[N+](=O)[O-])OCO3)cc1`, the inhibition was 41.6%.

For `C/C(O)=C\c1nc(=O)c2c(C)cc(C)nc2n1-c1ccccc1`, the inhibition is 13.4%.

For the compound `CCn1c(O)c(N=NC2=NC(=O)CS2)c2cc(C)ccc21`, the inhibition is 86.4% (active).

For the compound `CCOc1ccc(-n2c(O)c(/C=N/Nc3nc(C)cc(C)n3)c3ccccc3c2=O)cc1`, the inhibition is -1.1%.

On to `O=C(Cc1ccc(-n2c(=O)[nH]c3ccccc3c2=O)cc1)N1CCN(c2cccc(Cl)c2)CC1`, for which the inhibition was 19.4%.

Take `OC(C#CCN1CCOCC1)(c1ccccc1)C1CCCCC1` (configuration not stated): the inhibition was -10.7%.

In the case of `COC(=O)c1ccc(C(=O)OC)c(NC(=S)N2CCN(c3ccc(F)cc3)CC2)c1`, the inhibition is 11.5%.

Turning to `O=C(CO/N=C/c1ccc(OC(F)F)cc1)NCc1ccc(F)cc1`, the inhibition was 9.6%.

For `Cc1cc(Oc2ccccc2)nc(N2CCOCC2)n1`, the inhibition was 8.4%.

On to `O=C(OCC1O[C@@H](OC(=O)c2cc(O)c(O)c(O)c2)[C@@H](OC(=O)c2cc(O)c(O)c(O)c2)[C@@H](OC(=O)c2cc(O)c(O)c(O)c2)[C@@H]1OC(=O)c1cc(O)c(O)c(O)c1)c1cc(O)c(O)c(O)c1` (some centres not stated), for which the inhibition was 71.3% (active).

For `COc1ccc2c(c1)C(C)=CC(C)(C)N2C(=O)Nc1ccccc1`, the inhibition is 74.3% (active).

Regarding `O=C(CSc1ccc(-c2ccco2)nn1)NCc1ccc2c(c1)OCO2`, the inhibition is 18.6%.

In the case of `Cc1ccnc(N2CCC(C(=O)NC3CCCCCC3)CC2)n1`, the inhibition was 0.8%.

Usually inhibition stands for the relative decrease from the control value, in per cent.
